According to ChEMBL document CHEMBL4689842, “EUbOPEN Chemogenomics Library wave 1” (2021):

Tests used:
U2OS [1] = experiment: Multiplex assay against U2OS; assay type: toxicity, cell-based; conditions: human
How it was run: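 Values for tubulin, mitochondrial-mass and membrane-permeability phenotypes are per cents of cells with healthy nuclei. These cells were identified by CellPathfinder machine-learning gating of live cells that had been stained at seeding with Hoechst33342, BioTracker Green Microtubule Cytoskeleton Dye, MitoTracker Red and Annexin V Alexa Fluor 680 and imaged on a CQ1 microscope at 37°C and 5% CO2 after compound addition. The gating first set Hoechst high-intensity objects apart from normal cells, then split normal cells into healthy, pyknosed or fragmented nuclei, and pyknosed cells into mitotic or apoptotic.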

U2OS [2] = experiment: Incucyte cell viability with U2OS; assay type: toxicity, cell-based; conditions: human, 10 µM, compound concentration 10 uM; further: filed as whole numbers so only -1 and 0 and 1 occur
[3] = 12 h, 1 µM, compound concentration 1 uM, replicate 1
[4] = 12 h, 1 µM, compound concentration 1 uM, replicate 2
[5] = 12 h, 10 µM, compound concentration 10 uM, replicate 1
[6] = 12 h, 10 µM, compound concentration 10 uM, replicate 2
[7] = 24 h, 1 µM, compound concentration 1 uM, replicate 1
[8] = 24 h, 1 µM, compound concentration 1 uM, replicate 2
[9] = 24 h, 10 µM, compound concentration 10 uM, replicate 1
[10] = 24 h, 10 µM, compound concentration 10 uM, replicate 2
[11] = 48 h, 1 µM, compound concentration 1 uM, replicate 1
[12] = 48 h, 1 µM, compound concentration 1 uM, replicate 2
[13] = 48 h, 10 µM, compound concentration 10 uM, replicate 1
[14] = 48 h, 10 µM, compound concentration 10 uM, replicate 2

For Cc1nc(Cc2cccc(C(F)(F)F)c2)sc1-c1ccc(C(N)=O)nc1 [TP-024n], the “Population Apoptotic (%)” value (U2OS [1]; [3]) was 58%, the “Population Fragmented Nuclei (%)” value (U2OS [1]; [3]) was 8% and the “Population Healthy Nuclei (%)” value (U2OS [1]; [3]) was 85%. The “Population Hoechst High Intensity Objects (%)” value (U2OS [1]; [3]) was 5%, the “Population Membrane Permeable-Phenotype (%)” value (U2OS [1]; [3]) was 5% and the “Population Mitochondria Different-Phenotype (%)” value (U2OS [1]; [3]) was 10%. The “Population Mitotic Cells (%)” value (U2OS [1]; [3]) was 41%, the “Population Normal (%)” value (U2OS [1]; [3]) was 94% and the “Population Pyknosed Nuclei (%)” value (U2OS [1]; [3]) was 6%. For the same molecule, the “Population Tubulin-Different-Phenotype (%)” value (U2OS [1]; [3]) was 9%, the “Total Cell Count” value (U2OS [1]; [3]) was 159 and the “Population Apoptotic (%)” value (U2OS [1]; [4]) was 50%. For the same molecule, the “Population Fragmented Nuclei (%)” value (U2OS [1]; [4]) was 0%, the “Population Healthy Nuclei (%)” value (U2OS [1]; [4]) was 94% and the “Population Hoechst High Intensity Objects (%)” value (U2OS [1]; [4]) was 11%. The “Population Membrane Permeable-Phenotype (%)” value (U2OS [1]; [4]) was 2%, the “Population Mitochondria Different-Phenotype (%)” value (U2OS [1]; [4]) was 18% and the “Population Mitotic Cells (%)” value (U2OS [1]; [4]) was 50%. The “Population Normal (%)” value (U2OS [1]; [4]) was 88%, the “Population Pyknosed Nuclei (%)” value (U2OS [1]; [4]) was 5% and the “Population Tubulin-Different-Phenotype (%)” value (U2OS [1]; [4]) was 16%. The “Total Cell Count” value (U2OS [1]; [4]) was 130, the “Population Apoptotic (%)” value (U2OS [1]; [5]) was 45% and the “Population Healthy Nuclei (%)” value (U2OS [1]; [5]) was 68%. For the same molecule, the “Population Hoechst High Intensity Objects (%)” value (U2OS [1]; [5]) was 6%, the “Population Membrane Permeable-Phenotype (%)” value (U2OS [1]; [5]) was 3% and the “Population Mitochondria Different-Phenotype (%)” value (U2OS [1]; [5]) was 27%. The “Population Mitotic Cells (%)” value (U2OS [1]; [5]) was 54%, the “Population Normal (%)” value (U2OS [1]; [5]) was 93% and the “Population Pyknosed Nuclei (%)” value (U2OS [1]; [5]) was 13%. The “Population Tubulin-Different-Phenotype (%)” value (U2OS [1]; [5]) was 22%, the “Total Cell Count” value (U2OS [1]; [5]) was 186 and the “Population Apoptotic (%)” value (U2OS [1]; [6]) was 66%. The “Population Fragmented Nuclei (%)” value (U2OS [1]; [6]) was 17%, the “Population Healthy Nuclei (%)” value (U2OS [1]; [6]) was 67% and the “Population Hoechst High Intensity Objects (%)” value (U2OS [1]; [6]) was 4%. For the same molecule, the “Population Membrane Permeable-Phenotype (%)” value (U2OS [1]; [6]) was 9%, the “Population Mitochondria Different-Phenotype (%)” value (U2OS [1]; [6]) was 21% and the “Population Mitotic Cells (%)” value (U2OS [1]; [6]) was 33%. The “Population Normal (%)” value (U2OS [1]; [6]) was 95%, the “Population Pyknosed Nuclei (%)” value (U2OS [1]; [6]) was 14% and the “Population Tubulin-Different-Phenotype (%)” value (U2OS [1]; [6]) was 11%. For the same molecule, the “Total Cell Count” value (U2OS [1]; [6]) was 44, the “Population Apoptotic (%)” value (U2OS [1]; [7]) was 46% and the “Population Fragmented Nuclei (%)” value (U2OS [1]; [7]) was 6%. The “Population Healthy Nuclei (%)” value (U2OS [1]; [7]) was 86%, the “Population Hoechst High Intensity Objects (%)” value (U2OS [1]; [7]) was 4% and the “Population Membrane Permeable-Phenotype (%)” value (U2OS [1]; [7]) was 3%. For the same molecule, the “Population Mitochondria Different-Phenotype (%)” value (U2OS [1]; [7]) was 8%, the “Population Mitotic Cells (%)” value (U2OS [1]; [7]) was 53% and the “Population Normal (%)” value (U2OS [1]; [7]) was 95%. The “Population Pyknosed Nuclei (%)” value (U2OS [1]; [7]) was 6%, the “Population Tubulin-Different-Phenotype (%)” value (U2OS [1]; [7]) was 8% and the “Total Cell Count” value (U2OS [1]; [7]) was 164. For the same molecule, the “Population Apoptotic (%)” value (U2OS [1]; [8]) was 50%, the “Population Fragmented Nuclei (%)” value (U2OS [1]; [8]) was 5% and the “Population Healthy Nuclei (%)” value (U2OS [1]; [8]) was 91%. The “Population Hoechst High Intensity Objects (%)” value (U2OS [1]; [8]) was 5%, the “Population Membrane Permeable-Phenotype (%)” value (U2OS [1]; [8]) was 1% and the “Population Mitochondria Different-Phenotype (%)” value (U2OS [1]; [8]) was 7%. The “Population Mitotic Cells (%)” value (U2OS [1]; [8]) was 50%, the “Population Pyknosed Nuclei (%)” value (U2OS [1]; [8]) was 3% and the “Population Tubulin-Different-Phenotype (%)” value (U2OS [1]; [8]) was 15%. For the same molecule, the “Total Cell Count” value (U2OS [1]; [8]) was 126, the “Population Apoptotic (%)” value (U2OS [1]; [9]) was 42% and the “Population Fragmented Nuclei (%)” value (U2OS [1]; [9]) was 19%. For the same molecule, the “Population Membrane Permeable-Phenotype (%)” value (U2OS [1]; [9]) was 8%, the “Population Mitochondria Different-Phenotype (%)” value (U2OS [1]; [9]) was 23% and the “Population Mitotic Cells (%)” value (U2OS [1]; [9]) was 57%. The “Population Pyknosed Nuclei (%)” value (U2OS [1]; [9]) was 21%, the “Population Tubulin-Different-Phenotype (%)” value (U2OS [1]; [9]) was 16% and the “Total Cell Count” value (U2OS [1]; [9]) was 241. The “Population Apoptotic (%)” value (U2OS [1]; [10]) was 44%, the “Population Fragmented Nuclei (%)” value (U2OS [1]; [10]) was 14% and the “Population Healthy Nuclei (%)” value (U2OS [1]; [10]) was 58%. The “Population Hoechst High Intensity Objects (%)” value (U2OS [1]; [10]) was 2%, the “Population Membrane Permeable-Phenotype (%)” value (U2OS [1]; [10]) was 25% and the “Population Mitochondria Different-Phenotype (%)” value (U2OS [1]; [10]) was 32%. For the same molecule, the “Population Mitotic Cells (%)” value (U2OS [1]; [10]) was 55%, the “Population Normal (%)” value (U2OS [1]; [10]) was 97% and the “Population Pyknosed Nuclei (%)” value (U2OS [1]; [10]) was 26%. The “Population Tubulin-Different-Phenotype (%)” value (U2OS [1]; [10]) was 22%, the “Total Cell Count” value (U2OS [1]; [10]) was 60 and the “Population Apoptotic (%)” value (U2OS [1]; [11]) was 32%. For the same molecule, the “Population Healthy Nuclei (%)” value (U2OS [1]; [11]) was 88%, the “Population Hoechst High Intensity Objects (%)” value (U2OS [1]; [11]) was 3% and the “Population Membrane Permeable-Phenotype (%)” value (U2OS [1]; [11]) was 2%. For the same molecule, the “Population Mitochondria Different-Phenotype (%)” value (U2OS [1]; [11]) was 8%, the “Population Mitotic Cells (%)” value (U2OS [1]; [11]) was 68% and the “Population Normal (%)” value (U2OS [1]; [11]) was 96%. The “Population Pyknosed Nuclei (%)” value (U2OS [1]; [11]) was 6%, the “Population Tubulin-Different-Phenotype (%)” value (U2OS [1]; [11]) was 7% and the “Total Cell Count” value (U2OS [1]; [11]) was 160. The “Population Apoptotic (%)” value (U2OS [1]; [12]) was 33%, the “Population Fragmented Nuclei (%)” value (U2OS [1]; [12]) was 4% and the “Population Healthy Nuclei (%)” value (U2OS [1]; [12]) was 92%. For the same molecule, the “Population Hoechst High Intensity Objects (%)” value (U2OS [1]; [12]) was 4%, the “Population Membrane Permeable-Phenotype (%)” value (U2OS [1]; [12]) was 3% and the “Population Mitochondria Different-Phenotype (%)” value (U2OS [1]; [12]) was 10%. The “Population Mitotic Cells (%)” value (U2OS [1]; [12]) was 66%, the “Population Normal (%)” value (U2OS [1]; [12]) was 95% and the “Population Pyknosed Nuclei (%)” value (U2OS [1]; [12]) was 3%. The “Population Tubulin-Different-Phenotype (%)” value (U2OS [1]; [12]) was 14%, the “Total Cell Count” value (U2OS [1]; [12]) was 122 and the “Population Apoptotic (%)” value (U2OS [1]; [13]) was 55%. For the same molecule, the “Population Fragmented Nuclei (%)” value (U2OS [1]; [13]) was 20%, the “Population Healthy Nuclei (%)” value (U2OS [1]; [13]) was 56% and the “Population Hoechst High Intensity Objects (%)” value (U2OS [1]; [13]) was 5%. For the same molecule, the “Population Membrane Permeable-Phenotype (%)” value (U2OS [1]; [13]) was 10%, the “Population Mitochondria Different-Phenotype (%)” value (U2OS [1]; [13]) was 19% and the “Population Mitotic Cells (%)” value (U2OS [1]; [13]) was 44%. For the same molecule, the “Population Normal (%)” value (U2OS [1]; [13]) was 94%, the “Population Pyknosed Nuclei (%)” value (U2OS [1]; [13]) was 22% and the “Population Tubulin-Different-Phenotype (%)” value (U2OS [1]; [13]) was 13%. For the same molecule, the “Total Cell Count” value (U2OS [1]; [13]) was 386, the “Population Apoptotic (%)” value (U2OS [1]; [14]) was 72% and the “Population Fragmented Nuclei (%)” value (U2OS [1]; [14]) was 17%. For the same molecule, the “Population Healthy Nuclei (%)” value (U2OS [1]; [14]) was 69%, the “Population Hoechst High Intensity Objects (%)” value (U2OS [1]; [14]) was 6% and the “Population Membrane Permeable-Phenotype (%)” value (U2OS [1]; [14]) was 32%. The “Population Mitochondria Different-Phenotype (%)” value (U2OS [1]; [14]) was 32%, the “Population Mitotic Cells (%)” value (U2OS [1]; [14]) was 27% and the “Population Normal (%)” value (U2OS [1]; [14]) was 93%. For the same molecule, the “Population Pyknosed Nuclei (%)” value (U2OS [1]; [14]) was 13%, the “Population Tubulin-Different-Phenotype (%)” value (U2OS [1]; [14]) was 35% and the “Total Cell Count” value (U2OS [1]; [14]) was 93. For the same molecule, the “Growth Rate” value (U2OS [2]; 6 h, replicate number 1, timepoint 6 hours) was 0, the “Growth Rate” value (U2OS [2]; 12 h, replicate number 1, timepoint 12 hours) was 0 and the “Growth Rate” value (U2OS [2]; 18 h, replicate number 1, timepoint 18 hours) was 0. The “Growth Rate” value (U2OS [2]; 24 h, replicate number 1, timepoint 24 hours) was 0.
